Seven compounds from ChEMBL document CHEMBL1122250, “Synthesis and bacterial metabolism of cis- and trans-2-alkyl analogues of sodium cyclamate” (1983) can be followed below.

Test [1] is filed under the species Rattus norvegicus. As to the kind of experiment: Evaluated for the amine formed (during conversion of N-cycloalkylsulfamates to cycloalkylamines) in 10 mL incubation in Control rats. The class given is functional. An outline of the steps: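 Fresh feces (~5 g) from control rats were suspended in prereduced anaerobic minimal medium (pH 7 ± 0.2), spun at low then high speed, and the pellet resuspended. 1.0 mL suspension plus 9 mL medium and 100 mg sulfamate ran 22–24 h at 44–45 °C with CO2 bubbling. Amine was extracted at pH 10 into CH2Cl2, derivatized with phenyl isocyanate, and read by HPLC-UV 240 nm against an external standard. Reported as total µg per 10 mL.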

For test [2], the species on record is Rattus norvegicus. As to the kind of experiment: Evaluated for the amine formed (during conversion of N-cycloalkylsulfamates to cycloalkylamines) in 10 mL incubation in cyclamate-fed rats. The class given is functional. An outline of the steps: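 Rats drank 1% sodium cyclamate for at least 6 weeks; only cyclamate converters were used. Fresh feces (~5 g) were suspended in prereduced anaerobic minimal medium (pH 7 ± 0.2), and the washed bacterial pellet was resuspended. 1.0 mL suspension plus 9 mL medium and 100 mg sulfamate ran 22–24 h at 44–45 °C with CO2 bubbling. Amine was converted to phenylurea with phenyl isocyanate and quantified by HPLC-UV 240 nm against an external standard. Reported as µg per 10 mL.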

Turning to `CC1CCCCC1NS(=O)(=O)[O-].[Na+]` (cis isomer), the Amine formed was found to be 402 µg in the test filed under Rattus norvegicus [1] and 457 µg in the test listed under Rattus norvegicus [2].
In the case of `CC1CCCCC1NS(=O)(=O)[O-].[Na+]` (stereo in doubt), the values for the Amine formed in the test filed under Rattus norvegicus [1] and in the test filed under Rattus norvegicus [2] were 0 µg and 42 µg, respectively.
For the compound `CCC1CCCCC1NS(=O)(=O)[O-].[Na+]` (stereo in doubt), the Amine formed in the test listed under Rattus norvegicus [2] is 35 µg.
Turning to `CC(C)C1CCCCC1NS(=O)(=O)[O-].[Na+]` (stereo in doubt), the Amine formed in the test listed under Rattus norvegicus [1] was found to be 27.9 µg; in the test filed under Rattus norvegicus [2], 37.5 µg.
In the case of `CCC1CCCCC1NS(=O)(=O)[O-].[Na+]` (trans isomer), the Amine formed in the test listed under Rattus norvegicus [1] turned out to be 0 µg; in the test filed under Rattus norvegicus [2] it was 57 µg.
On to `CC(C)C1CCCCC1NS(=O)(=O)[O-].[Na+]` (trans isomer), for which the Amine formed in the test filed under Rattus norvegicus [1] and in the test listed under Rattus norvegicus [2] was 0 µg in each case.
`O=S(=O)([O-])NC1CCCCC1.[Na+]` [SODIUM CYCLAMATE]: the Amine formed amounted to 0 µg in the test filed under Rattus norvegicus [1] and 39 µg in the test filed under Rattus norvegicus [2].
